Test results as given in publication PMC4931877 (The Journal of Pharmacology and Experimental Therapeutics, 2016).
Where two headings read alike, the source gives them in different places.

Tests used:
[1] = SAD study plasma pharmacokinetics; format: in vivo, human; settings: for Cmax / AUC(0-t) / AUC(0-inf) / half-life: human, plasma, oral; for Cmax: Cmax GM (CV%); for AUC(0-t): AUC0–t GM (CV%); for AUC(0-inf): AUC0–∞ GM (CV%)
Procedure, shortened: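 Young subjects (8 per panel, 3:1 active:placebo) received single oral 10–1200 mg doses as solution or capsule; elderly subjects received 900 mg. Panel 4 was dosed fasted, after a high-fat meal, or 2 h after 40 mg famotidine. Plasma drug was measured by validated LC-MS/MS with noncompartmental analysis.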

[2] = MAD study plasma pharmacokinetics; format: in vivo, human; settings: for half-life / concentration at 24 h / Cmax: human, plasma, oral; for concentration at 24 h: C24 GM (CV%); for Cmax: Cmax GM (CV%)
Procedure, shortened: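 EDTA plasma was sampled at 0–24 h postdose on days 1 and 14, intensively on day 28, and at trough on days 5–25. Drug was measured by validated LC-MS/MS. Parameters are noncompartmental, with trapezoidal and log-trapezoidal AUC. Half-life is ln2/k from a least-squares terminal slope on days 14 and 28.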

CSF Aβ peptides [3] = assay: MAD study pharmacodynamic effects on CSF Aβ peptides; format: in vivo, human
CSF Aβ peptides [4] = assay: SAD study pharmacodynamic effects on CSF Aβ peptides; format: in vivo, human
Procedure, shortened: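 After a single oral dose, CSF was drawn by lumbar cannulation at −1 to 24 h postdose, with predose samples taken at 7–10 AM, and stored at −80°C in polypropylene. Aβ38/40/42 and total Aβ were measured by MSD immunoassay and Aβ37 by 6E10 sandwich immunoassay, in duplicate. Other Aβ fragments were measured by LC-MS/MS (LLOQ 30 pg/ml).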

UGT1A1 = target: T1, UGT1A1 (Homo sapiens, UniProt P22309); assay: UGT1A1 inhibition; format: biochemical
T1 sequence (P22309 26-533): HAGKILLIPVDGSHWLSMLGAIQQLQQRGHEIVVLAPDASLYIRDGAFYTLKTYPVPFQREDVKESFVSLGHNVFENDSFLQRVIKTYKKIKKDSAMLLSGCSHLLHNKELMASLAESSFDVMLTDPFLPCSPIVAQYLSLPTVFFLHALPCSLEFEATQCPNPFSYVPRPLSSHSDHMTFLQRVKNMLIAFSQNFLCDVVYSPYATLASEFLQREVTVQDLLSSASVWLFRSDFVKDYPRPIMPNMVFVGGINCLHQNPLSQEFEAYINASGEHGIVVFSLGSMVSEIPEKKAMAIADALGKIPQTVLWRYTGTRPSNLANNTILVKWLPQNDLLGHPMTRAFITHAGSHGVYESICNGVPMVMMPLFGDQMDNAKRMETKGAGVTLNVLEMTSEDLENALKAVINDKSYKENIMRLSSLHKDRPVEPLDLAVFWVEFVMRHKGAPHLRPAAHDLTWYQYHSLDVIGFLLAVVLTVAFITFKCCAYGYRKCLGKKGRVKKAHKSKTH

CYP3A4 [5] = target: T2, CYP3A4 (Homo sapiens, UniProt P08684); assay: Preclinical CYP3A4 time-dependent inhibition, induction and metabolism; format: in vitro ADME
brain Aβ42 = test system: brain Aβ42; set-up: species or system human; settings: single 900-mg dose
CYP3A4 [6] = target: T2, CYP3A4; assay: Plasma 4βHC biomarker of CYP3A4 in the MAD study; format: in vivo; settings: any treatment cohort of the MAD study
Procedure, shortened: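 During once-daily multiple dosing, plasma 4β-hydroxycholesterol was quantified by validated LC-MS/MS (LLOQ 2 ng/ml for 50 μl plasma). 4α-Hydroxycholesterol and total cholesterol were measured as normalisation factors.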

CSF Aβ42 = assay: Indirect-response simulation of CSF Aβ42 lowering from MAD exposure-response; set-up: species or system human; settings: MAD exposure-response model, Fig. 3F
[7] = test system: brain and CSF Aβ42 and Aβ40; settings: rats; ref Toyn et al., 2016; cited from earlier work
[8] = test system: brain and CSF Aβ42 and Aβ40; settings: dogs; ref Toyn et al., 2016; cited from earlier work
[9] = SAD panel 4, 2 hours after 40 mg famotidine
[10] = both, 300 mg, SAD panel 4, 300 mg, fasted
[11] = both, 900 mg, SAD panel 8, 900 mg, elderly
[12] = 50 mg, MAD panel 1, 50 mg once daily, day 1
[13] = 50 mg, MAD panel 1, 50 mg once daily, day 14
[14] = 50 mg, MAD panel 1, 50 mg once daily, day 28

T2 sequence (P08684 whole entry): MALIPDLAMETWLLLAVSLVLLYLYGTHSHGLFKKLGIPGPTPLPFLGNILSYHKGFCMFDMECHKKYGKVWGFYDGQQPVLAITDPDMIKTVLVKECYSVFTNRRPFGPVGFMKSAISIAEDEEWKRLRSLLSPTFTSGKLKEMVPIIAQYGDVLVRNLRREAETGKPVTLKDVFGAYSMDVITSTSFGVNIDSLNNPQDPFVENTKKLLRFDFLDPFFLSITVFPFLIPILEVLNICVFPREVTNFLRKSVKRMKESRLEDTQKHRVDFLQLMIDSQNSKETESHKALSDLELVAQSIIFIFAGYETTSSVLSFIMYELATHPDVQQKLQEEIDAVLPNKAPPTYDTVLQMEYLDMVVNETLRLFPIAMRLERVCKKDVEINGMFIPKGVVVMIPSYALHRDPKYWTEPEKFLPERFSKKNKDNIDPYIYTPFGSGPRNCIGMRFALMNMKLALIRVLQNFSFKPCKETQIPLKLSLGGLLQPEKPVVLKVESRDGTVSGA

SMILES: CNc1nc(Nc2ccc(-n3cnc(C)n3)c(OC)c2)nc2c1CC[C@H]2c1ccc(F)cc1 [BMS-932481, (S)-7-(4-fluorophenyl)-N2-(3-methoxy-4-(3-methyl-1H-1,2,4-triazol-1-yl)phenyl)-N4-methyl-6,7-dihydro-5H-cyclopenta[d]pyrimidine-2,4-diamine]
- higher Cmax in elderly than normal healthy young ([1]; 900 mg single dose, range 3.4–4.3): 3.8 fold
- Between-subjects variability ([1]; SAD): 27%–83
- increase of AUC with famotidine (change in gastric pH) [1, 9]: approximately 15%
- increase of Cmax with famotidine (change in gastric pH) [1, 9]: 60%
- Cmax ([1]; both, 10 mg, SAD panel 1, 10 mg single dose): 11 ng/mL
- Cmax ([1]; both, 30 mg, SAD panel 2, 30 mg single dose): 49 ng/mL
- AUC(0-t) [1, 10]: 8570 ng·h/mL
- AUC(0-inf) [1, 10]: 8750 ng·h/mL
- Cmax [1, 10]: 325 ng/mL
- half-life ([1]; both, 300 mg, t1/2 Mean (S.D.), SAD panel 4, 300 mg, fasted): 20 h
- AUC(0-t) [1, 11]: 134000 ng·h/mL
- AUC(0-inf) [1, 11]: 156000 ng·h/mL
- Cmax [1, 11]: 2870 ng/mL
- half-life ([1]; both, mean terminal half-life, SAD, healthy young participants): 16 to 32 h
- AUC(0-t) ([1]; 900 mg, SAD panel 9, 900 mg): 42600 ng·h/mL
- Cmax ([1]; 900 mg, SAD panel 9, 900 mg): 876 ng/mL
- half-life ([1]; 900 mg, t1/2 Mean (S.D.), SAD panel 9, 900 mg): 32 h
- dose proportionality of plasma exposure ([1]; single dose, 10 to 1200 mg, healthy young volunteers): dose proportional
- steady state achieved ([2]; MAD 50- and 100-mg dose groups): ≤ 14 days
- dose proportionality of plasma exposure ([2]; MAD day 14): greater than dose proportionality
- slope for AUCτ versus dose ([2]; MAD day 14, 95% CI, 1.03–1.88, r^2 = 0.81): 1.46
- slope for Cmax versus dose ([2]; MAD day 14, 95% CI, 1.06–1.67, r^2 = 0.9): 1.36
- dose proportionality of plasma exposure ([2]; first dose (day 1) of multiple-dose administrations, 50 to 200 mg): dose proportional
- half-life ([2]; 50 mg): 24 h
- concentration at 24 h [2, 12]: 47 ng/mL
- concentration at 24 h [2, 13]: 204 ng/mL
- concentration at 24 h [2, 14]: 165 ng/mL
- Cmax [2, 12]: 134 ng/mL
- Cmax [2, 13]: 323 ng/mL
- Cmax [2, 14]: 293 ng/mL
- half-life ([2]; 100 mg): 29 h
- concentration at 24 h ([2]; 100 mg, MAD panel 2, 100 mg once daily, day 1): 87 ng/mL
- half-life ([2]; 200 mg): 37 h
- concentration at 24 h ([2]; 200 mg, MAD panel 3, 200 mg once daily, day 1): 220 ng/mL
- accumulation after multiple dosing ([2]; multiple dosing): approximately 3 fold
- effect on CSF APL1β28 fragment (CSF Aβ peptides [3]; MAD): No effects
- effect on CSF Aβ14 fragment (CSF Aβ peptides [3]; MAD): No effects
- Mean decrease in CSF Aβ40, change from baseline (CSF Aβ peptides [3]; MAD 50 mg, day 28): −36%
- Mean decrease in CSF Aβ42, change from baseline (CSF Aβ peptides [3]; MAD 50 mg, day 28): −38%
- increase of CSF Aβ37, of baseline (CSF Aβ peptides [3]; MAD 50 mg, day 28): 292%
- Mean decrease in CSF Aβ40, change from baseline (CSF Aβ peptides [3]; MAD 100 mg, day 28): −44%
- Mean decrease in CSF Aβ42, change from baseline (CSF Aβ peptides [3]; MAD 100 mg, day 28): −46%
- increase of CSF Aβ37, of baseline (CSF Aβ peptides [3]; MAD 100 mg, day 28): 518%
- increase of CSF Aβ37, of baseline (CSF Aβ peptides [3]; MAD 200 mg, 48, 72 or 96 hours after last dose): 484%–545
- CSF Aβ40 and Aβ42 levels four days after the last day of dosing (CSF Aβ peptides [3]; MAD 200 mg, 96 hours after last dose): still significantly reduced
- increase of CSF Aβ38 (CSF Aβ peptides [3]; MAD, 50 mg): 20%
- increase of CSF Aβ38 (CSF Aβ peptides [3]; MAD, 100 mg): 69%
- increase of CSF Aβ38 (CSF Aβ peptides [3]; MAD, 200 mg): 68%
- CSF Aβ42/CSF Aβ40 ratio (CSF Aβ peptides [3]; MAD, especially at the 200-mg dose): Trends in lowering
- effect on CSF AB17 (CSF Aβ peptides [3]; SAD and MAD (Supplemental Figs. 4C and 5F)): slight increases
- effect on total Aβ in CSF (CSF Aβ peptides [3]; at higher dose levels): modest decreases
- effect on CSF Aβ39 (CSF Aβ peptides [4]): appeared to lower
- effect on shorter CSF fragments Aβ14, Aβ15, and Aβ34 (CSF Aβ peptides [4]): no effect
- degree of CSFAβ42 lowering, elderly versus young (CSF Aβ peptides [4]; largely due to higher exposures in elderly): greater in elderly than in young
- IC50 (UGT1A1): 1.34 µM
- metabolizing enzyme (CYP3A4 [5]): primarily metabolized by CYP3A4
- KI (inactivation) (CYP3A4 [5]; human): 82.5 µM
- induction of CYP3A4 enzyme activity (CYP3A4 [5]; preclinical): weak inducer
- projected reduction of CSF Aβ42 from baseline (brain Aβ42): ≥ 50%
- changes in 4βHC levels (CYP3A4 [6]): no significant changes
- decrease of CSF Aβ42 levels within exposures free of liver toxicity findings (CSF Aβ42): ≤ 25%
- Aβ42 and Aβ40 lowering in both the brain and CSF [7]: dose-dependent
- Aβ42 and Aβ40 lowering in both the brain and CSF [8]: dose-dependent
